The target of assay [1] is T1, Beta-1,4-galactosyltransferase 1 (Homo sapiens) (UniProt P15291).
T1 sequence (whole entry): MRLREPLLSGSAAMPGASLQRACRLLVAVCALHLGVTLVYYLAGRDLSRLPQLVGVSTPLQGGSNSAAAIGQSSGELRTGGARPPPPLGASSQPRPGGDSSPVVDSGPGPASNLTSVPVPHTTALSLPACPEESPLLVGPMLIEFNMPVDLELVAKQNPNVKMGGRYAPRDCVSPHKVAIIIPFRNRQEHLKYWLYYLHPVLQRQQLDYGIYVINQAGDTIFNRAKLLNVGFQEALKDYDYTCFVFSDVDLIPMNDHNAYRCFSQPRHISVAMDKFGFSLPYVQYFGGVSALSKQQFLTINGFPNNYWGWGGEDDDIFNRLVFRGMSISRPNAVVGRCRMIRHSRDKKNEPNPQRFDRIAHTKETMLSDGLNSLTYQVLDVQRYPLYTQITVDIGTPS
Description: Inhibition of human recombinant soluble His-tagged beta4-GalT1 expressed in Escherichia coli BL21 using GlcNAcbeta-Bn as substrate at 0.5 mM after 1 hr relative to control. In outline:
(§1)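 Single point at 0.5 mM bis-imidazolium salt, 10% ethanol. Acceptor 0.5 mM GlcNAcβ-Bn, donor 0.5 mM UDP-Gal. […] Enzyme: 0.34 µg His-tagged human β4-GalT1 from BL21, or bovine milk β4-GalT1. Mean ± SD of replicates.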

Assay [2] deals with T2, Beta-1,3-galactosyltransferase 5 (Homo sapiens) (UniProt Q9Y2C3).
T2 sequence (whole entry): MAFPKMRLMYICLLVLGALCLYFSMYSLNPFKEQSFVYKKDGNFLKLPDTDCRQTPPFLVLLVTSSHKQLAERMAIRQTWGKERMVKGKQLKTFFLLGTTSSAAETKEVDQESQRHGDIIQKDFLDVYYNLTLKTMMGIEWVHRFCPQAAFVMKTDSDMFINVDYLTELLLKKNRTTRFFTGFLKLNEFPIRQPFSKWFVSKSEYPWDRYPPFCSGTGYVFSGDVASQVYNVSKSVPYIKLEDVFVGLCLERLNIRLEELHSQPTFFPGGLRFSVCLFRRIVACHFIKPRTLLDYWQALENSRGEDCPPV
Description: Inhibition of human recombinant soluble His-tagged beta3-GalT5 expressed in insect cells using GlcNAcbeta-Bn as substrate at 0.5 mM after 1 hr relative to control. In short, it runs like this: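 Soluble His-tagged human β3-GalT5 expressed in insect cells and purified, 0.37 µg. Acceptor 0.5 mM GlcNAcβ-Bn, donor 0.5 mM UDP-Gal, inhibitor 0.5 mM bis-imidazolium salt in 10% ethanol. 1 h at 37 °C. Product isolated on AG1-X8 resin and counted by scintillation. % inhibition versus no-inhibitor control; blanks lacked acceptor. Mean ± SD of replicates.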

The species named for another assay is Bos taurus. Kind of assay: Inhibition of bovine polypeptide GalNAcT1 using AQPTPPP as substrate at 0.5 mM after 1 hr relative to control.
Assay [3] concerns the target T3, Alpha-1,6-mannosyl-glycoprotein 2-beta-N-acetylglucosaminyltransferase (Homo sapiens) (UniProt Q10469).
T3 sequence (whole entry): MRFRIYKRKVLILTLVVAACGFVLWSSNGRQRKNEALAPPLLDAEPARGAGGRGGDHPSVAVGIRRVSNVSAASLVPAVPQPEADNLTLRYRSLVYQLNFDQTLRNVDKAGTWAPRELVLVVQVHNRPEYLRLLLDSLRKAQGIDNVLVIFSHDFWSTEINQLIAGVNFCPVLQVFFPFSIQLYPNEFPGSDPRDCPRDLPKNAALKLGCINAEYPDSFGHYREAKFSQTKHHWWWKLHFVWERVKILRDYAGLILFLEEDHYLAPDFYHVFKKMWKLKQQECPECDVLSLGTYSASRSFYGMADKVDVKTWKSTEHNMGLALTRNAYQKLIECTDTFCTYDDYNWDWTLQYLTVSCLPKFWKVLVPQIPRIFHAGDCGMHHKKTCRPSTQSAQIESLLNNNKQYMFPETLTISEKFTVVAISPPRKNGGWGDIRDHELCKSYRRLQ
Description: Inhibition of human GNT2 […] using GnMan3-octyl as substrate at 0.5 mM after 1 hr in presence of phosphatidylcholine.

For assay [4], the species on record is Homo sapiens. Kind of assay: Inhibition of human C2GnT2 using GlcNAcbeta3GalNAcalpha-pnp as substrate at 0.5 mM after 1 hr in presence of phosphatidylcholine.
The species named for assay [5] is Homo sapiens. Description: Inhibition of human C2GnT2 using Galbeta3GalNAcalpha-Bn as substrate at 0.5 mM after 1 hr in presence of phosphatidylcholine.
Assay [6] deals with T4, Acetylgalactosaminyl-O-glycosyl-glycoprotein beta-1,3-N-acetylglucosaminyltransferase (Homo sapiens) (UniProt Q6ZMB0).
T4 sequence (whole entry): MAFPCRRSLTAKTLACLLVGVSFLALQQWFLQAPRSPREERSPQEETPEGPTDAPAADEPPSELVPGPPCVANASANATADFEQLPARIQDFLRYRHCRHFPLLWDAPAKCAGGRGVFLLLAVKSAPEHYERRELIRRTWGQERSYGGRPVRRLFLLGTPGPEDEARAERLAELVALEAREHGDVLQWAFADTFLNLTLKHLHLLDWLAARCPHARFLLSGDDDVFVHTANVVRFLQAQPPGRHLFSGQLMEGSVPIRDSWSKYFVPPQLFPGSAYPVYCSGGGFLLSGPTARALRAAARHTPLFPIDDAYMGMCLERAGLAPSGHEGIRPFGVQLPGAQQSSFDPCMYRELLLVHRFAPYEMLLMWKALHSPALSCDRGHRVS
Description: Inhibition of human B3GnT6 using GalNAcalpha-Bn as substrate at 0.5 mM after 1 hr in presence of phosphatidylcholine.

Assay [7] concerns the target T5, Beta-1,3-galactosyl-O-glycosyl-glycoprotein beta-1,6-N-acetylglucosaminyltransferase (Homo sapiens) (UniProt Q02742).
T5 sequence (whole entry): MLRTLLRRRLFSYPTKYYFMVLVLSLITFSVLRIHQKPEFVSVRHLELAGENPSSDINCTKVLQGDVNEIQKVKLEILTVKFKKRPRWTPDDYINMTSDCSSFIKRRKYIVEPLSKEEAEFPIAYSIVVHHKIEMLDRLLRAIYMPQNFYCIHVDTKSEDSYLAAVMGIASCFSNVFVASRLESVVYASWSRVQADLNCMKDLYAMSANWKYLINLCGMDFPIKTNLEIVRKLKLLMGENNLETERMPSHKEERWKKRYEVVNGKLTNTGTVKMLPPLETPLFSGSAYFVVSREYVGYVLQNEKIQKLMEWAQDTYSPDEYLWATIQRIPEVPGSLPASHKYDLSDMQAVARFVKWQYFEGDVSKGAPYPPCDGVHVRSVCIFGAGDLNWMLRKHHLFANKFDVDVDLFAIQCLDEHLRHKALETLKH
Kind of assay: Inhibition of human C2GnT1 using Galbeta3GalNAcalpha-Bn as substrate at 0.5 mM after 1 hr in presence of phosphatidylcholine.

For assay [8], the target named is T6, Beta-1,4-galactosyltransferase 1 (Bos taurus) (UniProt P08037).
T6 sequence (whole entry): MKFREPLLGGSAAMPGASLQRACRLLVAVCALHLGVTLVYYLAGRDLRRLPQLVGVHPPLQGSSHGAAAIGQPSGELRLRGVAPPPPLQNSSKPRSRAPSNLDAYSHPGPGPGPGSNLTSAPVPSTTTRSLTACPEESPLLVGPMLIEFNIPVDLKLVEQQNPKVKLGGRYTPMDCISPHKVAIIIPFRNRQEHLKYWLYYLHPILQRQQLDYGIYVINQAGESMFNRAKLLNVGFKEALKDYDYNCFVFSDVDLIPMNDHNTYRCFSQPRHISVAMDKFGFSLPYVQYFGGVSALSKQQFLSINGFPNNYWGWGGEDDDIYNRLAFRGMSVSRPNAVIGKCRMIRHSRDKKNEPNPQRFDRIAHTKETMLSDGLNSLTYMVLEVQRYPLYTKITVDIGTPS
Kind of assay: Inhibition of bovine milk beta4-GalT1 using GlcNAcbeta-Bn as substrate at 0.5 mM after 1 hr relative to control. In short, it runs like this:
as §1

The target of assay [9] is Glycoprotein-N-acetylgalactosamine 3-beta-galactosyltransferase 1 (Homo sapiens) (UniProt Q9NS00). Kind of assay: Inhibition of human C1GalT Gal-transferase using GalNAcalpha-Bn as substrate at 0.5 mM after 1 hr in presence of phosphatidylcholine.
Glycoprotein-N-acetylgalactosamine 3-beta-galactosyltransferase 1 (Homo sapiens), sequence (Q9NS00 whole entry): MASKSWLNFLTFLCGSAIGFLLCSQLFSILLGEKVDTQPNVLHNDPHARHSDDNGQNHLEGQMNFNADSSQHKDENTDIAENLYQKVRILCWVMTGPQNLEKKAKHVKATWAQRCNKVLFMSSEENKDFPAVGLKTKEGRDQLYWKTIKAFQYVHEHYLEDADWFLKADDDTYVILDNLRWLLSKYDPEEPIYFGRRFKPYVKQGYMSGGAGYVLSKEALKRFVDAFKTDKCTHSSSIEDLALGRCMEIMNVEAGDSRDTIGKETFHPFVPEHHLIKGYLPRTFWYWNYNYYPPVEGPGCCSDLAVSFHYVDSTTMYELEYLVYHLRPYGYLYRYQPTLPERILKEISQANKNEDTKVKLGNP
The target in assay [10] is Beta-1,3-galactosyltransferase 5 (Homo sapiens) (UniProt Q9Y2C3). Kind of assay: Inhibition of human recombinant soluble His-tagged beta3-GalT5 expressed in insect cells using GlcNAcbeta-Bn as substrate after 1 hr.
The target in assay [11] is T7, Beta-1,4-galactosyltransferase 1 (Bos taurus, UniProt P08037).
T7 sequence (P08037 whole entry): T6 sequence (whole entry)
Description: Inhibition of bovine milk beta4-GalT1 using GlcNAcbeta-Bn as substrate after 1 hr relative to control. In short, it runs like this: (§2)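 Dose-response series of bis-imidazolium salt in 10% ethanol, 0.5 mM GlcNAcβ-Bn acceptor, 0.5 mM UDP-Gal donor. 1 h at 37 °C. Product isolated on AG1-X8 anion-exchange resin (chloride form) with water elution, then scintillation counting. Controls lacked acceptor or inhibitor. IC50 fitted from inhibition curves. Enzyme source: bovine milk β4-GalT1 or bacterially expressed, purified human β4-GalT1.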

The target in assay [12] is T8, Beta-1,4-galactosyltransferase 1 (Homo sapiens, UniProt P15291).
T8 sequence (P15291 whole entry): T1 sequence (whole entry)
Description: Inhibition of human recombinant soluble His-tagged beta4-GalT1 expressed in Escherichia coli BL21 using GlcNAcbeta-Bn as substrate after 1 hr relative to control. In short, it runs like this:
as §2

This note sets out measurements from ChEMBL document CHEMBL2321737, “Selective inhibition of glycosyltransferases by bivalent imidazolium salts” (Bioorg Med Chem, 2013).

For `c1cn(CCCCCCCCCCCCCCCCn2ccnc2)cn1`, the inhibition in assay [1] and in assay [2] was less than 1% throughout.
Turning to `c1cn(CCCCCCCCCCCCCCCCCCn2ccnc2)cn1`, the inhibition in [1] and in assay [2] was less than 1% each time.
As for `C[n+]1ccn(CCCCCCCCCCCCCCCCCCCCCCn2cc[n+](C)c2)c1`, the inhibition (commonly the share of the control response that was lost under treatment) in the assay listed under Bos taurus was 100%; in [3], less than 1%; in the assay filed under Homo sapiens [4], less than 1%; in the assay listed under Homo sapiens [5], less than 1%; in assay [6], 78%; in [7], 100%. Further, the inhibition is 78% in assay [8], 78% in [1], 95% in [2] and less than 1% in [9]. Moreover, in assay [10], the IC50 – broadly, the concentration that gives 50% inhibition – worked out at 400 µM.
Consider `c1cn(CCCCCCCCCCCCCCn2ccnc2)cn1`, for which the inhibition in assay [1] and in [2] was less than 1% each time.
Take `c1cn(CCCCn2ccnc2)cn1`: the inhibition in assay [1] and in assay [2] was less than 1% each time.
With `C[n+]1ccn(CCCCCCCCCCCCCCCCn2cc[n+](C)c2)c1`, the inhibition in [1] and in assay [2] was less than 1% in each case.
For `C[n+]1ccn(CCCCCCCCCCCCCCCCCCCCn2cc[n+](C)c2)c1` [listing 1 of 2 here], the IC50 in assay [10] amounted to 420 µM.
With `C[n+]1ccn(CCCCCCCCCCCCCCn2cc[n+](C)c2)c1`, the inhibition in assay [1] and in [2] was less than 1% throughout.
Regarding `C[n+]1ccn(CCCCCCn2cc[n+](C)c2)c1`, the inhibition in [1] and in assay [2] was less than 1% throughout.
On to `C[n+]1ccn(CCCCCCCCCCCCCn2cc[n+](C)c2)c1`, for which the inhibition in [1] and in [2] was less than 1% in each case.
Turning to `C[n+]1ccn(CCCCn2cc[n+](C)c2)c1`, the inhibition in assay [1] and in assay [2] was less than 1% throughout.
For the compound `C[n+]1ccn(CCCCCCCCCCCCCCCCCCCCn2cc[n+](C)c2)c1` [listing 2 of 2 here], the IC50 in assay [11] is 730 µM; in [12] it was 1960 µM; in [10] it was 440 µM.
Turning to `c1cn(CCCCCCCCCCCCCCCCCCCCn2ccnc2)cn1`, the inhibition in assay [1] and in assay [2] was less than 1% in each case.
In the case of `c1cn(CCCCCCCCCCn2ccnc2)cn1`, the inhibition in assay [1] and in assay [2] was less than 1% in each case.
Take `C[n+]1ccn(CCCCCCCCCCCCCCCCCCn2cc[n+](C)c2)c1`: the values for the inhibition in assay [1] and in assay [2] were less than 1% and less than 5%, respectively.
For `c1cn(CCCCCCCCn2ccnc2)cn1`, the inhibition in assay [1] and in assay [2] was less than 1% in each case.
For `c1cn(CCCCCCCCCCCCCCCn2ccnc2)cn1`, the inhibition in assay [1] and in [2] was less than 1% each time.
In the case of `C[n+]1ccn(CCCCCCCCCCCn2cc[n+](C)c2)c1`, the inhibition in assay [1] and in [2] was less than 1% in each case.
With `c1cn(CCCCCCCCCCCCCn2ccnc2)cn1`, the inhibition in [1] and in [2] was less than 1% each time.
Take `c1cn(CCCCCCCCCCCCn2ccnc2)cn1`: the inhibition in assay [1] and in assay [2] was less than 1% each time.
For `C[n+]1ccn(CCCCCCCCCCCCn2cc[n+](C)c2)c1`, the inhibition in assay [1] and in assay [2] was less than 1% throughout.
Take `C[n+]1ccn(CCCCCCCCCCn2cc[n+](C)c2)c1`: the inhibition in assay [1] and in [2] was less than 1% each time.
For `C[n+]1ccn(CCCCCCCCCCCCCCCn2cc[n+](C)c2)c1`, the inhibition in [1] and in [2] was less than 1% each time.
As for `c1cn(CCCCCCn2ccnc2)cn1`, the inhibition in assay [1] and in assay [2] was less than 1% throughout.
In the case of `c1cn(CCCCCCCCCCCn2ccnc2)cn1`, the inhibition in assay [1] and in [2] was less than 1% in each case.
As to `C[n+]1ccn(CCCCCCCCn2cc[n+](C)c2)c1`, the inhibition in assay [1] and in assay [2] was less than 1% in each case.
